Assay results from different studies.
Medium: plasma
Route: intravenous

| SMILES | test system | conditions | clearance |
| --- | --- | --- | --- |
| CNS(=O)(=O)c1ccc(Nc2ncc3cc(Cl)c(=O)n(C4CCCC4)c3n2)c(C)c1 | rat | 2 mg/kg | 50 mL/min/kg |
| [2H]c1cc(C)c(NC(=O)c2cnc(Nc3cc(N4CCC(O)CC4)nc(C)n3)s2)c(Cl)c1 | male Sprague-Dawley rat | 1 mg/kg | 33.3 mL/min/kg |
| C[C@H]1CN(c2ccc(C3CCC(=O)NC3=O)cc2F)CCN1CC12CCC(NS(=O)(=O)c3ccc(Nc4ncc(C(F)(F)F)c(N5CCC[C@](C)(O)C5)n4)c(F)c3)(CC1)CO2 (stereo partly drawn) | rat | 2 mg/kg | 18 mL/min/kg |
| COc1ccc(N(Cc2csc(-c3ccccc3)n2)C(=O)CCCCCC(=O)NO)cc1 | female Sprague-Dawley rat | 5 mg/kg | 6810 mL/min/kg |
| COc1ccc(-c2coc3cc(O)cc(O)c3c2=O)cc1 | rat | 2 mg/kg | 48.9 mL/min/kg |
| O=C1CCC(N2Cc3cc(C4CCN(Cc5ccccc5)CC4)ccc3C2=O)C(=O)N1 (stereo not drawn) | male Sprague-Dawley rat | 1 mg/kg | 51.4 mL/min/kg |
| COc1cc(-c2cc(C(C)=O)n3ccccc23)c(OC)cc1Cn1ccnc1 | male Sprague-Dawley rat | 5 mg/kg | 20.1 mL/min/kg |
| Cc1cc(S(=O)(=O)NC2CC(N3CCN(CC4CCN(c5cccc6c5n(C)c(=O)n6C5CCC(=O)NC5=O)CC4)C4(CC4)C3)C2)ccc1Nc1ncc(C(F)(F)F)c(N2CCC[C@](C)(O)C2)n1 (stereo partly drawn) | rat | 2 mg/kg | 35 mL/min/kg |
| Cc1nc(Nc2ncc(C(=O)Nc3c(C)cccc3Cl)s2)cc(N2CCN(CCO)CC2)n1 | male Sprague-Dawley rat | 1 mg/kg | 21.7 mL/min/kg |
| O=c1c(NCCc2cccc(Cl)c2)c(Nc2ccc(Cl)cc2)c1=O | male Sprague-Dawley rat | 1 mg/kg | 29.3 mL/min/kg |
| Cc1nc(Nc2ncc(C(=O)Nc3c(C)cccc3Cl)s2)cc(N2CC[C@H](N)C2)n1 | male Sprague-Dawley rat | 1 mg/kg | 51.7 mL/min/kg |
| C=CCn1c(=O)c2cnc(Nc3ccc(N4CCN(C)CC4)cc3)nc2n1-c1ccc2c(n1)[C@@](O)(CC)CC2 | rat | 3 mg/kg | 33 mL/min/kg |
